In ChEMBL document CHEMBL2163316, “Discovery of (S)-6-(3-cyclopentyl-2-(4-(trifluoromethyl)-1H-imidazol-1-yl)propanamido)nicotinic acid as a hepatoselective glucokinase activator clinical candidate for treating type 2 diabetes mellitus” (J Med Chem, 2012):
In brackets after ≈: the same amount, converted by molar mass.

Columns and labels:
[1] = Ratio of free drug uptake in pancreas to plasma of Wistar rat at 100 mg/kg, po administered for 28 days measured 4 hrs post last dosing; format: ADME, organism-based; set-up: dose 100 mg/kg, route oral
Method in brief: (§1)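 Oral repeat dosing: rats for 28 days, dogs for 4 days. Plasma, liver, pancreas and brain were sampled at 4 h postdose on the last day. Ratios use free drug concentrations, converted with unbound fractions from equilibrium dialysis (plasma at 50 μM, tissues at 1 μM). BLQ = below limit of quantification.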

[2] = Ratio of free drug uptake in pancreas to plasma of dog at 50 mg/kg, po administered for 4 days measured 4 hrs post last dosing; format: ADME, organism-based, Canis lupus familiaris; set-up: dose 50 mg/kg, route oral; method in brief: as §1
Canis familiaris [3] = assay: fCmax in dog at 1 mg/kg, iv; format: ADME, organism-based, Canis lupus familiaris; set-up: dose 1 mg/kg, route intravenous; conditions: in vivo
[4] = Volume of distribution at steady state in monkey at 0.5 mg/kg, iv; format: ADME, organism-based, Macaca mulatta; set-up: dose 0.5 mg/kg, route intravenous; conditions: rhesus monkey, in vivo, read-out: Vdss
Method in brief: (§2)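 Pharmacokinetic parameters are the geometric mean of n = 2 animals per group unless otherwise noted.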

[5] = Drug excretion in rat bile; format: ADME, tissue-based; conditions: read-out: Drug excretion
[6] = Ratio of free drug uptake in brain to plasma of Wistar rat at 100 mg/kg, po administered for 28 days measured 4 hrs post last dosing; format: ADME, organism-based; set-up: dose 100 mg/kg, route oral; conditions: BLD = below limit of detection; method in brief: as §1
Rattus norvegicus [7] = assay: fCmax in rat at 5 mg/kg, po; format: ADME, organism-based; set-up: dose 5 mg/kg, route oral; conditions: in vivo
[8] = Oral bioavailability in dog at 5 mg/kg; format: ADME, organism-based, Canis lupus familiaris; conditions: in vivo
Canis familiaris [9] = assay: fCmax in dog at 5 mg/kg, po; format: ADME, organism-based, Canis lupus familiaris; set-up: dose 5 mg/kg, route oral; conditions: in vivo
[10] = Ratio of free drug uptake in liver to plasma of Wistar rat at 100 mg/kg, po administered for 28 days measured 4 hrs post last dosing; format: ADME, organism-based; set-up: dose 100 mg/kg, route oral; method in brief: as §1
Rhesus monkey [11] = assay: fAUC (0 to 24 hrs) in monkey at 0.5 mg/kg, iv; format: ADME, organism-based, Macaca mulatta; set-up: dose 0.5 mg/kg, route intravenous; conditions: in vivo
[12] = Ratio of free drug uptake in brain to plasma of dog at 50 mg/kg, po administered for 4 days measured 4 hrs post last dosing; format: ADME, organism-based, Canis lupus familiaris; set-up: dose 50 mg/kg, route oral; conditions: read-out: BPR; method in brief: as §1
Rhesus monkey [13] = assay: fAUC (0 to 24 hrs) in monkey at 3 mg/kg, po; format: ADME, organism-based, Macaca mulatta; set-up: dose 3 mg/kg, route oral; conditions: in vivo
[14] = Kinetic solubility of the compound; format: physicochemical; conditions: read-out: Kinetic_solubility
Rattus norvegicus [15] = assay: fCmax in rat at 1 mg/kg, iv; format: ADME, organism-based; set-up: dose 1 mg/kg, route intravenous; conditions: in vivo
[16] = Ratio of free drug uptake in liver to plasma of dog at 50 mg/kg, po administered for 4 days measured 4 hrs post last dosing; format: ADME, organism-based, Canis lupus familiaris; set-up: dose 50 mg/kg, route oral; method in brief: as §1
Rattus norvegicus [17] = assay: fAUC (0 to 24 hrs) in rat at 5 mg/kg, po; format: ADME, organism-based; set-up: dose 5 mg/kg, route oral; conditions: in vivo
[18] = Volume of distribution at steady state in dog at 1 mg/kg, iv; format: ADME, organism-based, Canis lupus familiaris; set-up: dose 1 mg/kg, route intravenous; conditions: in vivo, read-out: Vdss; method in brief: as §2
[19] = Oral bioavailability in monkey at 3 mg/kg; format: ADME, organism-based, Macaca mulatta; conditions: rhesus monkey, in vivo; method in brief: as §2
[20] = Volume of distribution at steady state in rat at 1 mg/kg, iv; format: ADME, organism-based; set-up: dose 1 mg/kg, route intravenous; conditions: in vivo, read-out: Vdss; method in brief: as §2
Rhesus monkey [21] = assay: fCmax in monkey at 3 mg/kg, po; format: ADME, organism-based, Macaca mulatta; set-up: dose 3 mg/kg, route oral; conditions: in vivo
Rattus norvegicus [22] = assay: fAUC (0 to 24 hrs) in rat at 1 mg/kg, iv; format: ADME, organism-based; set-up: dose 1 mg/kg, route intravenous; conditions: in vivo
[23] = Fraction absorbed in portal vein cannulated rat at 5 mg/kg, po; conditions: in vivo, read-out: Fabs
[24] = Thermodynamic solubility of the compound at pH 6.5; format: physicochemical; conditions: buffer, read-out: Therm_solubility
Canis familiaris [25] = assay: fAUC (0 to 24 hrs) in dog at 1 mg/kg, iv; format: ADME, organism-based, Canis lupus familiaris; set-up: dose 1 mg/kg, route intravenous; conditions: in vivo
[26] = Renal excretion in rat; format: ADME, organism-based, Kidney; conditions: urine, read-out: Drug excretion
[27] = Oral bioavailability in rat at 5 mg/kg; format: ADME, organism-based; conditions: in vivo; method in brief: as §2
Canis familiaris [28] = assay: fAUC (0 to 24 hrs) in dog at 5 mg/kg, po; format: ADME, organism-based, Canis lupus familiaris; set-up: dose 5 mg/kg, route oral; conditions: in vivo
Rhesus monkey [29] = assay: fCmax in monkey at 0.5 mg/kg, iv; format: ADME, organism-based, Macaca mulatta; set-up: dose 0.5 mg/kg, route intravenous; conditions: in vivo

Structure (SMILES): O=C(O)c1ccc(NC(=O)[C@H](CC2CCCC2)n2cnc(C(F)(F)F)c2)nc1 [PF-04991532]
- Kp uu at 4 h [1]: 0.14
- Kp uu at 4 h [2]: 0.25
- fCmax (Canis familiaris [3]): 479 ng/mL
- Vd [4]: 0.7 L/kg
- dose excreted [5]: 62%
- BPR [6]: BLD
- fCmax (Rattus norvegicus [7]): 5.4 ng/mL
- bioavailability [8]: 18%
- fCmax (Canis familiaris [9]): 23.3 ng/mL
- Kp uu at 4 h [10]: 10.5
- fAUC (Rhesus monkey [11]): 46.2 ng·h/mL
- Kp uu at 4 h [12]: 0.009
- fAUC (Rhesus monkey [13]): 94.7 ng·h/mL
- solubility kinetic [14]: 524 µM (≈ 208 µg/mL)
- fCmax (Rattus norvegicus [15]): 176 ng/mL
- Kp uu at 4 h [16]: 14.5
- fAUC (Rattus norvegicus [17]): 30.3 ng·h/mL
- Vd [18]: 1.6 L/kg
- bioavailability [19]: 35%
- Vd [20]: 2 L/kg
- fCmax (Rhesus monkey [21]): 13.6 ng/mL
- fAUC (Rattus norvegicus [22]): 34.7 ng·h/mL
- Fa [23]: 53%
- solubility thermodynamic [24]: 4200 µg/mL (≈ 10.6 mM)
- fAUC (Canis familiaris [25]): 79.1 ng·h/mL
- dose excreted [26]: 11%
- bioavailability [27]: 18%
- fAUC (Canis familiaris [28]): 72.6 ng·h/mL
- fCmax (Rhesus monkey [29]): 219 ng/mL
